Laboratory results: ChEMBL document CHEMBL3259770, “Structure-activity relationship studies of the tricyclic indoline resistance-modifying agent” (J Med Chem, 2014)
Converted amounts (≈) assume the structure as drawn.

tested on: Staphylococcus aureus; assay: Antibacterial activity against methicillin-resistant Staphylococcus aureus ATCC BAA-44 after overnight incubation by broth microdilution assay in presence of 4 ug/ml amoxicillin and 2 ug/ml clavulanic acid; type: functional
Procedure, shortened: (§1)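 Resensitization screen: compound from a 5 mg/mL DMSO stock, 2-fold serially diluted in MHB from 32 μg/mL final. Antibiotic was held at its CLSI-susceptible level: amoxicillin/clavulanic acid 4/2 μg/mL, cefazolin 8 μg/mL, meropenem 4 μg/mL. Final MRSA inoculum OD600 0.001, overnight at 37 °C with shaking. MRC was the concentration giving no visible overnight growth.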

SMILES	MRC [µg/mL]
C=C1CCC[C@@H]2Nc3ccc(Br)cc3[C@]12CCNC(=O)CCCC	>32
C=C1CCC[C@@H]2Nc3ccc(Br)cc3[C@]12CCNS(=O)(=O)c1ccc(NC(C)=O)cc1	>32
C=C1CCC[C@@H]2Nc3c(F)cc(Br)cc3[C@]12CCNS(=O)(=O)c1ccc(C)cc1	4
C=C1CCC[C@@H]2Nc3c(F)cc(Br)cc3[C@]12CCNS(=O)(=O)c1ccc(C(F)(F)F)cc1	4
C=C1CCC[C@@H]2N(S(=O)(=O)c3ccc(Cl)cc3)c3ccc(Br)cc3[C@]12CCNS(=O)(=O)c1ccc(Cl)cc1	>32
C=C1CCC[C@@H]2Nc3c(F)cc(Br)cc3[C@]12CCNS(=O)(=O)c1ccc(NC(C)=O)cc1	32
C=C1CCC[C@@H]2Nc3ccc(Br)cc3[C@]12CCNS(=O)(=O)c1ccc([N+](=O)[O-])cc1	>32
C=C1CCC[C@@H]2Nc3ccc(Br)cc3[C@]12CCNS(=O)(=O)c1ccccc1	8
C=C1CCC[C@@H]2Nc3ccc(Br)cc3[C@]12CCNS(=O)(=O)c1ccc(Cl)cc1	4
C=C1CCC[C@@H]2Nc3ccc(Br)cc3[C@]12CCNS(=O)(=O)c1ccccn1	32
C=C1CCC[C@@H]2Nc3ccc(Br)cc3[C@]12CCN	32
C=C1CCC[C@@H]2Nc3c(F)cc(Br)cc3[C@]12CCNS(=O)(=O)c1ccc(C#N)cc1	8
C=C1CCC[C@@H]2Nc3ccc(OC)cc3[C@]12CCNS(=O)(=O)c1ccc(Cl)cc1	>32
C=C1CCC[C@@H]2Nc3ccc(Br)cc3[C@]12CCNS(=O)(=O)c1ccc(F)cc1	>32
C=C1CCC[C@@H]2Nc3ccc(F)cc3[C@]12CCNS(=O)(=O)c1ccc(Cl)cc1	16
C=C1CCC[C@@H]2Nc3ccc(Br)cc3[C@]12CCNC(=O)c1ccc(Cl)cc1	>32
C=C1CCC[C@@H]2Nc3ccc(Br)cc3[C@]12CCN(C)S(=O)(=O)c1ccc(Cl)cc1	>32
C=C1CCC[C@@H]2Nc3cc(Br)ccc3[C@]12CCNS(=O)(=O)c1ccc(Cl)cc1	16
C=C1CCC[C@@H]2Nc3ccc(Br)cc3[C@]12CCNS(=O)(=O)c1ccc(C#N)cc1	16
C=C1CCC[C@@H]2N(C)c3ccc(Br)cc3[C@]12CCNS(=O)(=O)c1ccc(Cl)cc1	>32
C=C1CCC[C@@H]2Nc3c(Cl)cc(Cl)cc3[C@]12CCNS(=O)(=O)c1ccc(Cl)cc1	4
C=C1CCC[C@@H]2Nc3ccc(Br)cc3[C@]12CCN(C(=O)c1ccc(Cl)cc1)S(=O)(=O)c1ccc(Cl)cc1	>32

tested on: Staphylococcus aureus; assay: Antibacterial activity against methicillin-resistant Staphylococcus aureus ATCC BAA-44 after overnight incubation by broth microdilution assay in presence of 8 ug/ml cefazolin; type: functional; procedure, shortened: as §1

SMILES	MRC [µg/mL]
C=C1CCC[C@@H]2Nc3ccc(Br)cc3[C@]12CCNC(=O)CCCC	>32
C=C1CCC[C@@H]2Nc3ccc(Br)cc3[C@]12CCNS(=O)(=O)c1ccc(NC(C)=O)cc1	>32
C=C1CCC[C@@H]2Nc3c(F)cc(Br)cc3[C@]12CCNS(=O)(=O)c1ccc(C)cc1	4
C=C1CCC[C@@H]2Nc3c(F)cc(Br)cc3[C@]12CCNS(=O)(=O)c1ccc(C(F)(F)F)cc1	4
C=C1CCC[C@@H]2N(S(=O)(=O)c3ccc(Cl)cc3)c3ccc(Br)cc3[C@]12CCNS(=O)(=O)c1ccc(Cl)cc1	>32
C=C1CCC[C@@H]2Nc3c(F)cc(Br)cc3[C@]12CCNS(=O)(=O)c1ccc(NC(C)=O)cc1	32
C=C1CCC[C@@H]2Nc3ccc(Br)cc3[C@]12CCNS(=O)(=O)c1ccc([N+](=O)[O-])cc1	>32
C=C1CCC[C@@H]2Nc3ccc(Br)cc3[C@]12CCNS(=O)(=O)c1ccccc1	8
C=C1CCC[C@@H]2Nc3ccc(Br)cc3[C@]12CCNS(=O)(=O)c1ccc(Cl)cc1	4
C=C1CCC[C@@H]2Nc3ccc(Br)cc3[C@]12CCNS(=O)(=O)c1ccccn1	32
C=C1CCC[C@@H]2Nc3ccc(Br)cc3[C@]12CCN	32
C=C1CCC[C@@H]2Nc3c(F)cc(Br)cc3[C@]12CCNS(=O)(=O)c1ccc(C#N)cc1	4
C=C1CCC[C@@H]2Nc3ccc(OC)cc3[C@]12CCNS(=O)(=O)c1ccc(Cl)cc1	>32
C=C1CCC[C@@H]2Nc3ccc(Br)cc3[C@]12CCNS(=O)(=O)c1ccc(F)cc1	>32
C=C1CCC[C@@H]2Nc3ccc(F)cc3[C@]12CCNS(=O)(=O)c1ccc(Cl)cc1	16
C=C1CCC[C@@H]2Nc3ccc(Br)cc3[C@]12CCNC(=O)c1ccc(Cl)cc1	>32
C=C1CCC[C@@H]2Nc3ccc(Br)cc3[C@]12CCN(C)S(=O)(=O)c1ccc(Cl)cc1	>32
C=C1CCC[C@@H]2Nc3cc(Br)ccc3[C@]12CCNS(=O)(=O)c1ccc(Cl)cc1	16
C=C1CCC[C@@H]2Nc3ccc(Br)cc3[C@]12CCNS(=O)(=O)c1ccc(C#N)cc1	8
C=C1CCC[C@@H]2N(C)c3ccc(Br)cc3[C@]12CCNS(=O)(=O)c1ccc(Cl)cc1	>32
C=C1CCC[C@@H]2Nc3c(Cl)cc(Cl)cc3[C@]12CCNS(=O)(=O)c1ccc(Cl)cc1	4
C=C1CCC[C@@H]2Nc3ccc(Br)cc3[C@]12CCN(C(=O)c1ccc(Cl)cc1)S(=O)(=O)c1ccc(Cl)cc1	>32

tested on: Staphylococcus aureus; assay: Antibacterial activity against methicillin-resistant Staphylococcus aureus ATCC 33592 after overnight incubation by broth microdilution assay in presence of 4 ug/ml meropenem; type: functional; procedure, shortened: as §1

SMILES	MRC [µg/mL]
C=C1CCC[C@@H]2Nc3ccc(Br)cc3[C@]12CCNC(=O)CCCC	32
C=C1CCC[C@@H]2Nc3ccc(Br)cc3[C@]12CCNS(=O)(=O)c1ccc(NC(C)=O)cc1	32
C=C1CCC[C@@H]2Nc3c(F)cc(Br)cc3[C@]12CCNS(=O)(=O)c1ccc(C)cc1	4
C=C1CCC[C@@H]2Nc3c(F)cc(Br)cc3[C@]12CCNS(=O)(=O)c1ccc(C(F)(F)F)cc1	4
C=C1CCC[C@@H]2N(S(=O)(=O)c3ccc(Cl)cc3)c3ccc(Br)cc3[C@]12CCNS(=O)(=O)c1ccc(Cl)cc1	>32
C=C1CCC[C@@H]2Nc3c(F)cc(Br)cc3[C@]12CCNS(=O)(=O)c1ccc(NC(C)=O)cc1	16
C=C1CCC[C@@H]2Nc3ccc(Br)cc3[C@]12CCNS(=O)(=O)c1ccc([N+](=O)[O-])cc1	>32
C=C1CCC[C@@H]2Nc3ccc(Br)cc3[C@]12CCNS(=O)(=O)c1ccccc1	16
C=C1CCC[C@@H]2Nc3ccc(Br)cc3[C@]12CCNS(=O)(=O)c1ccc(Cl)cc1	4
C=C1CCC[C@@H]2Nc3ccc(Br)cc3[C@]12CCNS(=O)(=O)c1ccccn1	32
C=C1CCC[C@@H]2Nc3ccc(Br)cc3[C@]12CCN	32
C=C1CCC[C@@H]2Nc3c(F)cc(Br)cc3[C@]12CCNS(=O)(=O)c1ccc(C#N)cc1	4
C=C1CCC[C@@H]2Nc3ccc(OC)cc3[C@]12CCNS(=O)(=O)c1ccc(Cl)cc1	>32
C=C1CCC[C@@H]2Nc3ccc(Br)cc3[C@]12CCNS(=O)(=O)c1ccc(F)cc1	>32
C=C1CCC[C@@H]2Nc3ccc(F)cc3[C@]12CCNS(=O)(=O)c1ccc(Cl)cc1	16
C=C1CCC[C@@H]2Nc3ccc(Br)cc3[C@]12CCNC(=O)c1ccc(Cl)cc1	>32
C=C1CCC[C@@H]2Nc3ccc(Br)cc3[C@]12CCN(C)S(=O)(=O)c1ccc(Cl)cc1	>32
C=C1CCC[C@@H]2Nc3cc(Br)ccc3[C@]12CCNS(=O)(=O)c1ccc(Cl)cc1	16
C=C1CCC[C@@H]2Nc3ccc(Br)cc3[C@]12CCNS(=O)(=O)c1ccc(C#N)cc1	16
C=C1CCC[C@@H]2N(C)c3ccc(Br)cc3[C@]12CCNS(=O)(=O)c1ccc(Cl)cc1	>32
C=C1CCC[C@@H]2Nc3c(Cl)cc(Cl)cc3[C@]12CCNS(=O)(=O)c1ccc(Cl)cc1	4
C=C1CCC[C@@H]2Nc3ccc(Br)cc3[C@]12CCN(C(=O)c1ccc(Cl)cc1)S(=O)(=O)c1ccc(Cl)cc1	>32

tested on: not listed separately; assay: Cytotoxicity against human HeLa cells after 24 hrs by CellTiter-Glo assay; type: cell-based
Procedure, shortened: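 HeLa cells seeded at 20 000 cells/well in DMEM with 10% FCS and 1% penicillin/streptomycin, grown 16 h at 37 °C, 5% CO2. Medium renewed, then compound added in DMSO to final 0.5–32 μg/mL, triplicate series. After 24 h at 37 °C, plates equilibrated to room temperature and viability read by CellTiter-Glo luminescence.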

SMILES	GI50 at 24 h [µg/mL]
C=C1CCC[C@@H]2Nc3c(F)cc(Br)cc3[C@]12CCNS(=O)(=O)c1ccc(C)cc1	22 (≈ 45.9 µM)
C=C1CCC[C@@H]2Nc3c(F)cc(Br)cc3[C@]12CCNS(=O)(=O)c1ccc(C(F)(F)F)cc1	8.7 (≈ 16.3 µM)
C=C1CCC[C@@H]2Nc3c(F)cc(Br)cc3[C@]12CCNS(=O)(=O)c1ccc(NC(C)=O)cc1	32 (≈ 61.3 µM)
C=C1CCC[C@@H]2Nc3ccc(Br)cc3[C@]12CCNS(=O)(=O)c1ccc(Cl)cc1	17.1 (≈ 35.5 µM)
C=C1CCC[C@@H]2Nc3c(F)cc(Br)cc3[C@]12CCNS(=O)(=O)c1ccc(C#N)cc1	17 (≈ 34.7 µM)
C=C1CCC[C@@H]2Nc3c(Cl)cc(Cl)cc3[C@]12CCNS(=O)(=O)c1ccc(Cl)cc1	13.6 (≈ 28.8 µM)
